One assay has as its target T1, D(4) dopamine receptor (Homo sapiens, UniProt P21917).
T1 sequence (P21917 whole entry): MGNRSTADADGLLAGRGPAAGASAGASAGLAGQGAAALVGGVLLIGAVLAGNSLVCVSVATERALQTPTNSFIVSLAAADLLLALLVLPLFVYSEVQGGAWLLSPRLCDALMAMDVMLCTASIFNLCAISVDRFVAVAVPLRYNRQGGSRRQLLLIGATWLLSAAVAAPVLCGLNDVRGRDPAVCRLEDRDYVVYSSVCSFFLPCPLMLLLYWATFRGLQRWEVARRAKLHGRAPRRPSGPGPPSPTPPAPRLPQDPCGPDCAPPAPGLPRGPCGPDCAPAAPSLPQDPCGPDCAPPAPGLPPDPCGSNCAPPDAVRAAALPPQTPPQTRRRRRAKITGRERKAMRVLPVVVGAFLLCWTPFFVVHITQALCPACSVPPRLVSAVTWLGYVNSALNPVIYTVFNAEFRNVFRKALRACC
Put plainly: Displacement of [3H]spiperone from human dopamine D4.4 receptor expressed in CHO cells. Type of assay: cell-based. The method in brief:
(§1)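 Competition binding at cloned human receptors of the D2 family with [3H]spiperone as radioligand; test ligand displacement expressed as Ki.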

The next assay addresses D(1B) dopamine receptor (Homo sapiens, UniProt P21918). Put plainly: Displacement of [3H]SCH 23390 from human dopamine D5 receptor expressed in HEK293 cells. It counts as cell-based. In general terms: Displacement assays read how much labelled ligand stays bound in the presence of the test substance.
The target of a further assay is D(1A) dopamine receptor (Homo sapiens, UniProt P21728). The experiment in a line: Displacement of [3H]SCH 23390 from human dopamine D1 receptor. The method in brief: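 Competition binding at cloned human receptors of the D1 family with [3H]SCH 23390 as radioligand; test ligand displacement expressed as Ki.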
The next assay concerns the target D(2) dopamine receptor (Homo sapiens, UniProt P14416). Put plainly: Displacement of [3H]spiperone from human dopamine D2L receptor expressed in HEK293 cells. It counts as cell-based. Summed up:
as §1

A further assay addresses D(3) dopamine receptor (Homo sapiens, UniProt P35462). Put plainly: Displacement of [3H]spiperone from human dopamine D3 receptor expressed in CHO cells. Type of assay: cell-based. Summed up: as §1

Usually Ki stands for the dissociation constant of the complex between target and ligand, obtained from inhibition or displacement. Low values mean higher affinity, high ones lower affinity.

Bounds are passed on as bounds.

Sequence of D(2) dopamine receptor (P14416 whole entry): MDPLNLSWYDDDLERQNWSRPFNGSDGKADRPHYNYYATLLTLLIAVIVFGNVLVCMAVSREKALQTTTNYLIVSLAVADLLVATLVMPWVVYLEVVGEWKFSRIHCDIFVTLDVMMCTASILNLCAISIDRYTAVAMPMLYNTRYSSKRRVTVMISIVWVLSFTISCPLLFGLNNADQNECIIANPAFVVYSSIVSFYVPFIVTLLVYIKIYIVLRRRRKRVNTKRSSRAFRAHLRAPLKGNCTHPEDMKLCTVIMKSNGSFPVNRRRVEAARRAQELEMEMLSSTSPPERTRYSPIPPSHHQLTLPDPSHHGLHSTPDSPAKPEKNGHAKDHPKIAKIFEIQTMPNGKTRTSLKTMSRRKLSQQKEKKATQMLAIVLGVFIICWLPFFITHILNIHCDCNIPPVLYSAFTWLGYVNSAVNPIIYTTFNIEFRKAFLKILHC
Sequence of D(3) dopamine receptor (P35462 whole entry): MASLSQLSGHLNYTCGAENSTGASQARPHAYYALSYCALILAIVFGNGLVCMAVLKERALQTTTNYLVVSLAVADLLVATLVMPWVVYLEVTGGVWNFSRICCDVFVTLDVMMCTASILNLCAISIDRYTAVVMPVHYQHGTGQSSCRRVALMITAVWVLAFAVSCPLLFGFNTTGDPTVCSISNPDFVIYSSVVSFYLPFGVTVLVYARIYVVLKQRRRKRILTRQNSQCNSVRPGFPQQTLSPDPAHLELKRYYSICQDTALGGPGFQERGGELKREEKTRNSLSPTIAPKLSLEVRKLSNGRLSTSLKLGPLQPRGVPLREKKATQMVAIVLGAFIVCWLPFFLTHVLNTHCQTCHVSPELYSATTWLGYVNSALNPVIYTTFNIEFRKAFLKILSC
Sequence of D(1B) dopamine receptor (P21918 whole entry): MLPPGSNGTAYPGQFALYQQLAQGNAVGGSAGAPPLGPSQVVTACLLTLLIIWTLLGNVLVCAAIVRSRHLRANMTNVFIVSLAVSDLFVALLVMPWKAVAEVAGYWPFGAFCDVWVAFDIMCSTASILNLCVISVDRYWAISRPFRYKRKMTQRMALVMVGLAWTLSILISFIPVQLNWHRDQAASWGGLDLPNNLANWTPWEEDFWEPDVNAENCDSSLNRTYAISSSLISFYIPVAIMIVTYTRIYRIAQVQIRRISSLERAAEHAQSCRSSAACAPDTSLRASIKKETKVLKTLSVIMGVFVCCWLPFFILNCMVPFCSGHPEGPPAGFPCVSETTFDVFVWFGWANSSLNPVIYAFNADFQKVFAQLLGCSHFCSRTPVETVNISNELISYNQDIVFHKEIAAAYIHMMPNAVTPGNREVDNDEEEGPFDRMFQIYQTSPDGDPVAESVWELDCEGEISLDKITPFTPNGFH
Sequence of D(1A) dopamine receptor (P21728 whole entry): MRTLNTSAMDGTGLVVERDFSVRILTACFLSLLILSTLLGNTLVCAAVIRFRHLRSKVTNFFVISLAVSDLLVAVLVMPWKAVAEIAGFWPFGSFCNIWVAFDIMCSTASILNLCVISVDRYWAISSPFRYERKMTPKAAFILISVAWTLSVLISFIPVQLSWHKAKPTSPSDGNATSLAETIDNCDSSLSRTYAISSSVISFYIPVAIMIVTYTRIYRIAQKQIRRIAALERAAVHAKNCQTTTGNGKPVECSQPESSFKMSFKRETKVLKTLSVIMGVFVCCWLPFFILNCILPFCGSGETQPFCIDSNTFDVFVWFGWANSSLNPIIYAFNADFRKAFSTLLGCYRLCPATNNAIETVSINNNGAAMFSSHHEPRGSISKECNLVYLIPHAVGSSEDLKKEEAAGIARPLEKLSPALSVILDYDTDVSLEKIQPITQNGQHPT

On to `CN1CCCc2ccccc2Cc2ccc(O)cc2CC1`, for which the Ki is 0.0602 µM at D(4) dopamine receptor; 0.0098 µM at D(1B) dopamine receptor; 0.0032 µM on D(1A) dopamine receptor; 0.074 µM at D(2) dopamine receptor; 0.1 µM on D(3) dopamine receptor.

Regarding `COc1ccc2c(c1)CCCN(C)CCCc1ccccc1C2`, the Ki was 2.87 µM on D(4) dopamine receptor; 0.053 µM at D(1B) dopamine receptor; 0.0235 µM on D(1A) dopamine receptor; 0.172 µM on D(2) dopamine receptor; 1.35 µM at D(3) dopamine receptor.

With `COc1ccc2c(c1)Cc1ccccc1CCCN(C)CC2`, the Ki at D(4) dopamine receptor was found to be 2.76 µM; on D(1B) dopamine receptor it was 0.075 µM; at D(1A) dopamine receptor it was 0.137 µM; on D(2) dopamine receptor, 1.4 µM; on D(3) dopamine receptor, 23.9 µM.

For `COc1ccc2c(c1)CCN(C)CCCc1ccccc1C2`, the Ki at D(4) dopamine receptor is 0.271 µM; on D(1B) dopamine receptor it was 0.0046 µM; at D(1A) dopamine receptor, 0.0185 µM; at D(2) dopamine receptor, 0.087 µM; at D(3) dopamine receptor, 0.507 µM.

At D(1B) dopamine receptor, `COc1ccc2c(c1)CCN(C)CCc1ccccc1C2` yielded a Ki of 0.054 µM.

On to `CN1CCCc2cc(O)ccc2Cc2ccccc2CC1`, for which the Ki on D(4) dopamine receptor came to 2.26 µM; at D(1B) dopamine receptor, 0.017 µM; on D(1A) dopamine receptor, 0.0139 µM; at D(2) dopamine receptor, 0.518 µM; on D(3) dopamine receptor it was 6.12 µM.

Regarding `COc1ccc2c(c1)CCCN(C)CCc1ccccc1C2`, the Ki at D(4) dopamine receptor turned out to be 1.1 µM; at D(1B) dopamine receptor, 0.055 µM; at D(1A) dopamine receptor it was 0.0294 µM; on D(2) dopamine receptor, 0.025 µM; at D(3) dopamine receptor, 3.14 µM.

Turning to `CN1CCCc2ccccc2Cc2ccc(O)cc2CCC1`, the Ki at D(4) dopamine receptor worked out at 0.422 µM; on D(1B) dopamine receptor it was 0.095 µM; on D(1A) dopamine receptor it was 0.083 µM; on D(2) dopamine receptor it was 0.382 µM; on D(3) dopamine receptor, 3.96 µM.

In the case of `COc1cc2c(cc1Cl)CCN1CCCc3ccccc3C21` (stereo unspecified), the Ki on D(4) dopamine receptor, on D(1B) dopamine receptor, at D(1A) dopamine receptor, on D(2) dopamine receptor and at D(3) dopamine receptor was over 10 µM throughout.

As for `CN1CCCc2ccccc2Cc2cc(O)ccc2CC1`, the Ki is 3.75 µM on D(4) dopamine receptor; 0.069 µM at D(1B) dopamine receptor; 0.07 µM on D(1A) dopamine receptor; 0.063 µM at D(2) dopamine receptor; 0.776 µM on D(3) dopamine receptor.

`Oc1ccc2c(c1)CCCNCCc1ccccc1C2`: the Ki was determined as 4.26 µM at D(4) dopamine receptor; 0.314 µM on D(1B) dopamine receptor; 0.291 µM at D(1A) dopamine receptor; 0.857 µM at D(2) dopamine receptor; 6.9 µM on D(3) dopamine receptor.

In the case of `COc1ccc(CCN2CCCc3ccccc3C2)cc1Cl`, the Ki at D(4) dopamine receptor, on D(1B) dopamine receptor, on D(1A) dopamine receptor, on D(2) dopamine receptor and at D(3) dopamine receptor was over 10 µM in each case.

Turning to `COc1cc2c(cc1OC)Cc1ccccc1CCCN(C)CC2`, the Ki on D(4) dopamine receptor stood at 5.05 µM; at D(1B) dopamine receptor, 0.51 µM; at D(1A) dopamine receptor, 0.579 µM; at D(2) dopamine receptor, 1.03 µM; at D(3) dopamine receptor, 14.8 µM.

For the molecule `COc1ccc2c(c1)CCCN1CCCc3ccccc3C21` (stereo unspecified), the Ki on D(4) dopamine receptor, at D(1B) dopamine receptor, on D(1A) dopamine receptor, at D(2) dopamine receptor and at D(3) dopamine receptor was over 10 µM in each case.

For the origin of these results see ChEMBL document CHEMBL1148752, “Dopamine/serotonin receptor ligands. 16.(1) Expanding dibenz[d,g]azecines to 11- and 12-membered homologues. Interaction with dopamine D(1)-D(5) receptors” (J Med Chem, 2007).
